ChEMBL document CHEMBL1139507, “Application of phosphoramidate pronucleotide technology to abacavir leads to a significant enhancement of antiviral potency” (J Med Chem, 2005)
“And” between values parts separate entries of the source, which are not always exact repeats. Identical values can stand only once.

Experiments:
[1] = system: Human immunodeficiency virus 1; experiment: Effective concentration against human immunodeficiency virus type 1 in MT-4 cells; format: functional, organism-based, MT4; conditions: mt4
[2] = Terminal elimination half-life in monkey after intravenous dosage; NA = not applicable; format: ADME, organism-based; conditions: cercopithecidae, in vivo
How it was run: (§1)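 Female cynomolgus monkeys (three, 2.0-3.2 kg) received the succinate salt at 11.5 mg/kg (17.3 µmol/kg), 2.3 mg/mL in 10% DMSO/90% saline, 5 mL/kg, iv on day 1 and orally on day 8 (1-week washout); fasted overnight to ~4 h postdose. Serial plasma to 24 h, acetonitrile deproteination, LC/MS/MS of prodrug, alaninyl-ABC-MP, ABC-MP, ABC, CBV; noncompartmental analysis.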

CCRF-CEM [3] = experiment: Intracellular concentration of metabolites (ABCMP) from 6-8 hrs in CEM cells after incubation with the compound (10 uM); format: functional, cell-based; conditions: Homo sapiens
How it was run: (§2)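 CEM T4 lymphocytes seeded at (2-4) × 10⁵ cells/mL in RPMI-1640 with 10% fetal calf serum, 2 mM L-glutamine, 0.075% NaHCO₃. They were exposed 24 h to 10 µM [³H]abacavir or 1.1 µM ³H-ProTide (5 µCi/5 mL), washed twice in cold medium, and extracted with cold methanol/water 60:40. Metabolites were separated by SAX HPLC, (NH₄)H₂PO₄ pH 5.0 gradient 0.005-0.30 M, with fractions by retention time in min. Results are pmol/10⁹ cells.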

Human alphaherpesvirus 1 [4] = experiment: Effective concentration against thymidine kinase deficient herpes simplex virus (HSV-1) in B2006 strain; conditions: Human alphaherpesvirus 1, B2006
CCRF-CEM [5] = experiment: Intracellular concentration of metabolites (ABC +CBV) from 2-3 hrs in CEM cells after incubation with the compound (10 uM); format: functional, cell-based; conditions: Homo sapiens; how it was run: as §2
[6] = Area under the plasma concentration-time curve in monkey after intravenous dosage; format: ADME; conditions: cercopithecidae; how it was run: as §1
CCRF-CEM [7] = experiment: Intracellular concentration of metabolites (CBVTP) from 35-38 hrs in CEM cells after incubation with the compound (10 uM); format: functional, cell-based; conditions: Homo sapiens; how it was run: as §2
Hepatitis B virus [8] = experiment: Effective concentration against HBV in Hep G2.2.15 cells; format: functional, organism-based, HepG2 2.2.15; conditions: Hepatitis B virus, HepG2 2.2.15
How it was run: (§3)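 Anti-HBV activity assayed in HepG2 2.2.15 human hepatoma cells, which constitutively produce HBV; EC50 = 50% effective concentration.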

Human alphaherpesvirus 1 [9] = experiment: Effective concentration against thymidine kinase deficient herpes simplex virus (HSV-1) in VMW-1837 strain; conditions: Human alphaherpesvirus 1, VMW-1837
[10] = system: Human immunodeficiency virus 2; experiment: Effective concentration against human immunodeficiency virus type 2 in MT-4 cells; format: functional, organism-based; conditions: Human immunodeficiency virus 2, MT4
[11] = system: Moloney murine sarcoma virus; experiment: Effective concentration against murine moloney sarcoma virus in C3H/3T3 cells; format: functional, organism-based
[12] = system: Human immunodeficiency virus 1; experiment: Effective concentration against human immunodeficiency virus type 1 in CEM cells; format: functional, organism-based; conditions: Human immunodeficiency virus 1, CCRF-CEM
How it was run: (§4)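 HIV-1- and HIV-2-induced cytopathicity in CEM cell cultures, scored at day 4 by microscopic examination of virus-induced giant cell formation; EC50 = concentration inhibiting cytopathicity by 50%.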

[13] = Time of maximum concentration was observed in monkey after oral dosage; format: ADME, organism-based; conditions: cercopithecidae, in vivo; how it was run: as §1
[14] = Apparent half life value in monkey after oral dosage; format: ADME, organism-based; conditions: cercopithecidae, in vivo, read-out: T1/2 app (converted); how it was run: as §1
[15] = system: Human immunodeficiency virus 2; experiment: Effective concentration against human immunodeficiency virus type 2 in CEM cells; format: functional, organism-based; conditions: Human immunodeficiency virus 2, CCRF-CEM; how it was run: as §4
[16] = system: Human immunodeficiency virus 1; experiment: Effective concentration against human immunodeficiency virus type 1 in PBL cells; format: functional, organism-based; conditions: Human immunodeficiency virus 1, PBL
[17] = system: Human immunodeficiency virus 1; experiment: Ratio of CC50 to that of EC50 against human immunodeficiency virus type 1 in CEM cells; format: functional, CCRF-CEM
HEL = experiment: Cytostatic concentration required to inhibit HEL cell proliferation; format: functional; conditions: Homo sapiens
How it was run: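 HEL cell proliferation measured in presence of compound; CC50 = 50% cytostatic concentration inhibiting HEL cell proliferation by 50%.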

CCRF-CEM [18] = experiment: Intracellular concentration of metabolites (CBVDP) from 19-21 hrs in CEM cells after incubation with the compound (10 uM); format: functional, cell-based; conditions: Homo sapiens; how it was run: as §2
C3H/3T3 = experiment: Cytostatic concentration required to inhibit C3H/3T3 cell proliferation; format: functional; conditions: Mus musculus
[19] = system: Human immunodeficiency virus 2; experiment: Effective concentration against human immunodeficiency virus type 2 (ROD) in CEM cells; format: functional, organism-based; conditions: Human immunodeficiency virus 2, CCRF-CEM; how it was run: as §4
MT4 = experiment: Cytostatic concentration required to inhibit MT-4 cell proliferation; format: functional, Homo sapiens
Hepatitis B virus [20] = experiment: Effective concentration againstHBV in Hep G2.2.15 cells; format: functional, organism-based, HepG2 2.2.15; conditions: Hepatitis B virus, HepG2 2.2.15; how it was run: as §3
HepG2 [21] = experiment: Cytostatic concentration required to inhibit Hep G2 cell proliferation; format: functional; conditions: Homo sapiens
CCRF-CEM [22] = experiment: Cytostatic concentration required to inhibit CEM cell proliferation; format: functional; conditions: Homo sapiens
Human alphaherpesvirus 1 [23] = experiment: Effective concentration against thymidine kinase competent herpes simplex virus (HSV-1) in […]; format: functional, organism-based
How it was run: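 Confluent HEL cell cultures inoculated with 100 CCID50 of HSV-1 (KOS), HSV-2 (G) or HSV-1 TK- (B2006, VMW-1837); after 1 h adsorption, residual virus removed and cells incubated with varying compound concentrations; cytopathicity recorded once complete in virus controls; EC50 = concentration inhibiting HSV-induced cytopathicity by 50%.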

[24] = system: Human immunodeficiency virus 2; experiment: Ratio of CC50 to that of EC50 against human immunodeficiency virus type 2 in CEM cells; format: functional, CCRF-CEM
Human alphaherpesvirus 2 = experiment: Effective concentration against thymidine kinase competent herpes simplex virus (HSV-2) in […]
[25] = Area under the plasma concentration-time curve in monkey after peroral dosage; format: ADME; conditions: cercopithecidae, po; how it was run: as §1
HepG2 [26] = experiment: Cytostatic concentration required to inhibit Hep G2.2.15 cell proliferation; format: functional, Homo sapiens
How it was run: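 Growth inhibition of HepG2 2.2.15 human hepatoma cells (constitutively HBV-producing) measured; CC50 = 50% cytostatic concentration.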

CCRF-CEM [27] = experiment: Intracellular concentration of metabolites (CBV-MP) from 11-13 hrs in CEM cells after incubation with the compound (10 uM); format: functional, cell-based; conditions: Homo sapiens; how it was run: as §2
[28] = Oral bioavailability in monkey after oral dosage; format: ADME, organism-based; conditions: cercopithecidae, in vivo; how it was run: as §1
[29] = Terminal elimination half-life in monkey after administration of intravenous dosage; format: ADME, organism-based; conditions: cercopithecidae, in vivo; how it was run: as §1
[30] = Total plasma clearance in monkey after administration of intravenous dosage; (n=3); format: ADME, organism-based; conditions: cercopithecidae; how it was run: as §1
[31] = Area under the plasma concentration-time curve in monkey after administration of intravenous dosage; format: ADME; conditions: cercopithecidae; how it was run: as §1
[32] = Terminal elimination half-life in monkey after intravenous dosage; NA=not applicable; format: ADME, organism-based; conditions: cercopithecidae, in vivo; how it was run: as §1
CCRF-CEM [33] = experiment: Intracellular concentration of metabolites (ABC + proABC + CBV) from 2-3 hrs in CEM cells after incubation with the compound (10 uM); format: functional, cell-based; conditions: Homo sapiens; how it was run: as §2
CCRF-CEM [34] = experiment: Intracellular concentration of metabolites (CBVMP +alaninyl-ABCMP) from 11-13 hrs in CEM cells after incubation with the compound (10 uM); format: functional, cell-based; conditions: Homo sapiens; how it was run: as §2
Hepatitis B virus [35] = experiment: Effective concentration against hepatitis B virus in Hep G2.2.15 cells; format: functional, organism-based; conditions: HepG2 2.2.15; how it was run: as §3

Structure (SMILES): Nc1nc(NC2CC2)c2ncn([C@H]3C=C[C@@H](CO)C3)c2n1 [ABACAVIR]
- EC50 [1]: 5.9 µM and 2.15 µM
- T1/2 [2]: Not Active
- Concentration (pmol/E109 cells) (CCRF-CEM [3]): 5.8
- EC50 (Human alphaherpesvirus 1 [4]): 900 µM
- Concentration (pmol/E109 cells) (CCRF-CEM [5]): 762
- AUC [6]: 6 µM·h
- Concentration (pmol/E109 cells) (CCRF-CEM [7]): 82
- EC50 (Hepatitis B virus [8]): 5.6 µM
- EC50 (Human alphaherpesvirus 1 [9]): 320 µM
- EC50 [10]: 7.3 µM
- EC50 [11]: 8.8 µM
- EC50 [12]: 1.9 µM
- Tmax [13]: 3 h
- half-life [14]: 2.6 h
- EC50 [15]: 3 µM
- EC50 [16]: 0.2 µM
- SI [17]: 41
- CC50 (HEL): 200 µM
- Concentration (pmol/E109 cells) (CCRF-CEM [18]): 42
- CC50 (C3H/3T3): > 20 µM
- EC50 [19]: 3 µM
- CC50 (MT4): 192 µM and 89 µM
- EC50 (Hepatitis B virus [20]): 5.6 µM
- CC50 (HepG2 [21]): 110 µM
- CC50 (CCRF-CEM [22]): 78 µM
- EC50 (Human alphaherpesvirus 1 [23]): 900 µM
- SI [24]: 26
- EC50 (Human alphaherpesvirus 2): 900 µM
- AUC [25]: 6 µM·h
- CC50 (HepG2 [26]): 17 µM and 110 µM
- Concentration (pmol/E109 cells) (CCRF-CEM [27]): 108

Structure (SMILES): CCOC(=O)[C@H](C)NP(=O)(OC[C@@H]1C=C[C@H](n2cnc3c(NC4CC4)nc(N)nc32)C1)Oc1ccccc1 (stereo partly specified)
- bioavailability [28]: 22%
- half-life [29]: 6.6 min
- Tmax [13]: 0.8 h
- half-life [14]: 0.4 h
- AUC [25]: 0.7 µM·h
- clearance [30]: 113 mL/min/kg
- AUC [31]: 2.7 µM·h

Structure (SMILES): Nc1nc(NC2CC2)c2ncn([C@H]3C=C[C@@H](COP(=O)(O)O)C3)c2n1
- Concentration (pmol/10E9 cells) (CCRF-CEM [3]): 280
- EC50 (Human alphaherpesvirus 1 [4]): 20 µM
- AUC [6]: 0.4 µM·h
- Concentration (pmol/10E9 cells) (CCRF-CEM [7]): 3020
- T1/2 [32]: Not Active
- Concentration (pmol/10E9 cells) (CCRF-CEM [33]): 5000
- EC50 (Human alphaherpesvirus 1 [9]): 20 µM
- EC50 [11]: 1.6 µM
- Concentration (pmol/10E9 cells) (CCRF-CEM [34]): 12400
- EC50 (Hepatitis B virus [35]): 0.55 µM
- EC50 [12]: 0.07 µM
- Tmax [13]: 1.3 h
- EC50 [16]: 0.008 µM
- SI [17]: 190
- CC50 (HEL): 110 µM
- Concentration (pmol/10E9 cells) (CCRF-CEM [18]): 3490
- CC50 (C3H/3T3): > 4 µM
- EC50 [19]: 0.09 µM
- CC50 (CCRF-CEM [22]): 13 µM
- EC50 (Human alphaherpesvirus 1 [23]): 20 µM
- SI [24]: 150
- EC50 (Human alphaherpesvirus 2): 20 µM
- CC50 (HepG2 [26]; Homo sapiens, HepG2): 17 µM
